From ChEMBL document CHEMBL2169869, “Assay and inhibition of diacylglycerol lipase activity” (Bioorg Med Chem Lett, 2012) come the findings set out here.

One experiment is filed under the species Sus scrofa. Briefly: Inhibition of porcine pancreatic lipase type 2 at 10 uM by FRET assay.
A further experiment relates to Bacteria. Briefly: Inhibition of bacterial lipoprotein lipase at 10 uM by FRET assay.
In experiment [1] the target is T1, Monoglyceride lipase (Homo sapiens) (UniProt Q99685).
T1 sequence (whole entry): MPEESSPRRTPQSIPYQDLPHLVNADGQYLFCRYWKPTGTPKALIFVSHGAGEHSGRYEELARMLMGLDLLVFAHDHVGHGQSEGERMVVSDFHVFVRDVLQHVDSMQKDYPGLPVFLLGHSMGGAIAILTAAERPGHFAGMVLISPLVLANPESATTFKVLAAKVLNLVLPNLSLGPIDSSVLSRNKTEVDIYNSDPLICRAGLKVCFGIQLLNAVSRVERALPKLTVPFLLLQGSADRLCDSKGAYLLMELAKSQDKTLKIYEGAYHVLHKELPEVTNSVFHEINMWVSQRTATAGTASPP
In words: Inhibition of human N-terminal histidine tagged full length MAGL expressed in Escherichia coli at 10 uM by coumarin ester substrate fluorescence assay.

Experiment [2] concerns the target T2, Diacylglycerol lipase-alpha (Mus musculus) (UniProt Q6WQJ1).
T2 sequence (whole entry): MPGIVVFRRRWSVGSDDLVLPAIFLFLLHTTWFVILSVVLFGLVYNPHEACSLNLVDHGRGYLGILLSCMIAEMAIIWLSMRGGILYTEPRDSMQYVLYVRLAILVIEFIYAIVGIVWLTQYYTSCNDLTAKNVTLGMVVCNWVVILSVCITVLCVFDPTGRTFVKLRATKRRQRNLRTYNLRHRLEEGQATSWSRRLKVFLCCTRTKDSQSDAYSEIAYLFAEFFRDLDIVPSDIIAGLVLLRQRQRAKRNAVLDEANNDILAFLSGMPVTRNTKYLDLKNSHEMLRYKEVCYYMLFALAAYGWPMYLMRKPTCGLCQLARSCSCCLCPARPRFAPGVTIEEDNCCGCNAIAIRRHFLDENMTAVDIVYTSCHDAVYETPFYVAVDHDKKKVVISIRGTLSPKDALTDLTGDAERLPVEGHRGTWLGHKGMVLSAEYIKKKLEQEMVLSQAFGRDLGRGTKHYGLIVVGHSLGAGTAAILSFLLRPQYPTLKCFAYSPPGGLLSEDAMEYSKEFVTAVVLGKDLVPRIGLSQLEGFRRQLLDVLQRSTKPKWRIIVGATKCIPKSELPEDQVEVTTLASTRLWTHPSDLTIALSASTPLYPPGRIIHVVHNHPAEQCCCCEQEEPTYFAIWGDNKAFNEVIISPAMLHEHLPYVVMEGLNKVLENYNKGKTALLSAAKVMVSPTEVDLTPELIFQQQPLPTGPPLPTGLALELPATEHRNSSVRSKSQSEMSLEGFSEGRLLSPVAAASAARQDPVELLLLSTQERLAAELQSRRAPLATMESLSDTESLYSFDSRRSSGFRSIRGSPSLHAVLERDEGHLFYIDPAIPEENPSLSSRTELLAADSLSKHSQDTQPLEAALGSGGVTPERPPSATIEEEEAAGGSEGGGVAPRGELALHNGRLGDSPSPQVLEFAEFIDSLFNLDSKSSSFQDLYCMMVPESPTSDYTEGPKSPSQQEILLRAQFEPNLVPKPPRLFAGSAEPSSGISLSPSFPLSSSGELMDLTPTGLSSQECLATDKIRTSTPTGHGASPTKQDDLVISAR
Briefly: Inhibition of mouse DAGLalpha expressed in HEK293T cell membrane using [14C]SAG substrate at 100 nM by scintillation counting based radio-TLC assay. It counts as cell membranes. Particulars: HEK-293T. In short, it runs like this: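 mDAGLα radio-TLC using 8.8 μg membrane protein in 50 mM Tris pH 7.4 with 10 mM CaCl2. Inhibitor tested at 10 nM–10 μM, preincubated 15 min at 37 °C. [14C]SAG 20 μM final for 20 min at 37 °C. CHCl3/MeOH quench, silica TLC, phosphorimaging. Activity = labelled 2-AG+AA over total label. n=1–2.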

For experiment [3], the target named is T3, Diacylglycerol lipase-alpha (Homo sapiens) (UniProt Q9Y4D2).
T3 sequence (whole entry): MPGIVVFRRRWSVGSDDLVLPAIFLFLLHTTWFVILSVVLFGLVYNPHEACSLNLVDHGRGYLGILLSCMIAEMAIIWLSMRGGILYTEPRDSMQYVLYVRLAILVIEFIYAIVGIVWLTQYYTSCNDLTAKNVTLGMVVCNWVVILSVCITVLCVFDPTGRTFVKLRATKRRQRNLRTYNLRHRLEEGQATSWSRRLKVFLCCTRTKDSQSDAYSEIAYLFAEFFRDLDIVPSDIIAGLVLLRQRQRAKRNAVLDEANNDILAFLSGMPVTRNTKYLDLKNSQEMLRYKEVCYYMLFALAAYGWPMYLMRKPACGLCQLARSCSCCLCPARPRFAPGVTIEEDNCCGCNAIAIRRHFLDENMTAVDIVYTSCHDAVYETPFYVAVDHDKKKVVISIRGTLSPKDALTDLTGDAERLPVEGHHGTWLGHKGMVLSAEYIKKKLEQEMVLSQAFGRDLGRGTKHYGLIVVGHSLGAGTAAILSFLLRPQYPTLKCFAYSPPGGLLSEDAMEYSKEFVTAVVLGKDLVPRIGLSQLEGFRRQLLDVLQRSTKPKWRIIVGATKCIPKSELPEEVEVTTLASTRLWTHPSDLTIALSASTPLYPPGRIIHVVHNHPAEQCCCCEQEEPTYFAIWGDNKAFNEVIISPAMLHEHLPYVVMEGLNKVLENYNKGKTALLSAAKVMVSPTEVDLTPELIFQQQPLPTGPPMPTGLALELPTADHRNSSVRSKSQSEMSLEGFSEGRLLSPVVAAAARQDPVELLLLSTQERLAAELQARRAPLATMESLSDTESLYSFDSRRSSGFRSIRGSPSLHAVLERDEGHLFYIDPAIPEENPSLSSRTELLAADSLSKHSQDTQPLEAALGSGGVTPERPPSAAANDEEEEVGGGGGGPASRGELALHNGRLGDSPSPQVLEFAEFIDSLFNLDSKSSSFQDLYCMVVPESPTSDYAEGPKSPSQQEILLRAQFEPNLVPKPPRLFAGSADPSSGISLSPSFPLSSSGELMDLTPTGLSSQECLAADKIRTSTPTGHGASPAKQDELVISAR
Briefly: Inhibition of human DAGLalpha expressed in HEK293T cell membrane using [14C]SAG substrate at 10 uM in presence of 0.05% Triton X-100 by scintillation counting based radio-TLC assay. It is filed as cell membranes. Particulars: HEK-293T. The gist of the method: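 Sonicated HEK293T protein (100 μg) in 50 mM Tris pH 7.4 with 10 mM CaCl2. Inhibitor in DMSO (10% DMSO standard) preincubated 15 min at 37 °C. [14C]SAG was added to 20 μM final for 20 min at 37 °C, with Triton X-100 where the line states it. Quenched with 2:1 CHCl3/MeOH. Silica TLC in CHCl3/MeOH/NH4OH 86:14:0.75, then 12 h phosphorimaging. Activity = (2-AG+AA)/(2-AG+AA+SAG). Background-subtracted; n=1–2.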

A word on the inhibition: it is the relative decrease from the control value, in per cent.

In the case of `O=C(Oc1ccc([N+](=O)[O-])cc1)N1CCC(C(O)(c2ccc3c(c2)OCO3)c2ccc3c(c2)OCO3)CC1`, the inhibition in the experiment listed under Sus scrofa was 36%; in the experiment on Bacteria it was 36%; in experiment [1], 100%.

Consider `CCCCCCCCCCC[C@@H](C[C@@H]1OC(=O)[C@H]1CCCCCC)OC(=O)[C@@H](NC=O)[C@@H](C)CC`, for which the inhibition worked out at 80% in experiment [2]; 99% in the experiment listed under Sus scrofa; 98% in experiment [3]; 84% with Bacteria; 16% in experiment [1].

As to `CCCCCCCCCCC[C@@H](C[C@@H]1OC(=O)[C@H]1CCCCCC)OC(=O)[C@@H](NC=O)[C@H](C)CC`, the inhibition in experiment [2] amounted to 61%; in the experiment listed under Sus scrofa, 98%; in experiment [3], 95%; in the experiment on Bacteria it was 61%; in experiment [1], 1%.

Regarding `CCCCCCCCCCC[C@@H](C[C@@H]1OC(=O)[C@H]1CCCCCC)OC(=O)[C@H](CC)NC=O`, the inhibition came to 68% in experiment [2]; 97% in the experiment listed under Sus scrofa; 99% in experiment [3]; 80% with Bacteria; 45% in experiment [1].

As for `CCCCCCCCCCC[C@@H](C[C@@H]1OC(=O)[C@H]1CCCCCC)OC(=O)[C@H](NC=O)[C@@H](C)CC`, the inhibition stood at 51% in experiment [2]; 95% in the experiment filed under Sus scrofa; 86% in experiment [3]; 68% with Bacteria; 42% in experiment [1].

For `CCCCCCCCCCC[C@@H](C[C@@H]1OC(=O)[C@H]1CCCCCC)OC(=O)[C@H](NC=O)[C@H](C)CC`, the inhibition was determined as 29% in experiment [2]; 99% in the experiment filed under Sus scrofa; 78% in experiment [3]; 86% with Bacteria; 39% in experiment [1].

Turning to `CCCCCCCCCCC[C@@H](C[C@@H]1OC(=O)[C@H]1CCCCCC)OC(=O)[C@H](CC(C)C)NC=O` [ORLISTAT], the inhibition in experiment [2] stood at 72%; in the experiment listed under Sus scrofa it was 98%; in experiment [3] it was 100%; in experiment [1], 47%.
